Reference: ChEMBL document CHEMBL1136556, “Synthesis and SAR of alpha-acylaminoketone ligands for control of gene expression” (2003)

Columns and labels:
Assay type in all cases: functional
[1] = target: T1, Ecdysone receptor (Bombyx mori) (UniProt P49881); experiment: Agonist activity against Bombyx mori ecdysone receptor
T1 sequence (whole entry): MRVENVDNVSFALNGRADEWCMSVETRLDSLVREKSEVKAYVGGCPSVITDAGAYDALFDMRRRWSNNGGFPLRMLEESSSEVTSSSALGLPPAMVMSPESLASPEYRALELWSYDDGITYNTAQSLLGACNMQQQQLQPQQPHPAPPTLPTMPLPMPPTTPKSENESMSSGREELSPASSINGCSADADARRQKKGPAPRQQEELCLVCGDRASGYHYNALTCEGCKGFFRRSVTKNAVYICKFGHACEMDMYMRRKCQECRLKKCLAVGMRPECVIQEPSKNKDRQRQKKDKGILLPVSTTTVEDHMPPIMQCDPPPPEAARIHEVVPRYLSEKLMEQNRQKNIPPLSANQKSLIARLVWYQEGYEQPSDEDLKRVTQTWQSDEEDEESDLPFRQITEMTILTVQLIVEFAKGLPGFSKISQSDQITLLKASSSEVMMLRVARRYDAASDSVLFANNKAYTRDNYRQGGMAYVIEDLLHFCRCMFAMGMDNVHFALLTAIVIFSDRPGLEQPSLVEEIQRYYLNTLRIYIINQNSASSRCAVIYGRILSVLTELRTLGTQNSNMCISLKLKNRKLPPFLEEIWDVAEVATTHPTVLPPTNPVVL
Summary of the method: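 HEK-293 clone Z3 stably expressing Bombyx mori EcR with a β-galactosidase reporter under an ecdysone response element. Cells seeded at 2.5 × 10⁴ cells mL⁻¹ and held 24 h at 37 °C, 5% CO₂. Ligands from 10 mM DMSO stocks were diluted 100-fold in medium (final DMSO 0.03%). Luminescence read at 48 h; dose-response value is the dose giving 50% of maximal transactivation.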

[2] = tested on: HEK293; experiment: Dose response transactivation assay result expressed as dose affording 50% of max transactivation; details: Homo sapiens, read-out: LC50
Summary of the method: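 HEK-293 clone Z3 engineered to express Bombyx mori EcR, with a β-galactosidase gene under an ecdysone response element. Cells seeded at 2.5 × 10⁴ cells mL⁻¹, grown 24 h at 37 °C in 5% CO₂, then dosed across a concentration series from 10 mM DMSO stocks. Final DMSO 0.03%. Bioluminescent β-gal readout at 48 h; value is dose giving 50% of maximum transactivation.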

[3] = Ratio of max level of gene expression of compound to max level of gene expression with compound 1d
Summary of the method: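 Dose-response assay in Z3 HEK-293 cells (Bombyx mori EcR, ecdysone response element–β-galactosidase reporter), 48 h ligand exposure, final DMSO 0.03%, bioluminescent read-out. Value is the compound's maximal reporter expression divided by the maximal expression given by the reference dibenzoylhydrazine ecdysone agonist.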

Structure (SMILES): COc1cccc(C(=O)NC(C)(C(=O)c2ccc(C)cc2)C(C)C)c1C (stereo unspecified)
- Fold induction [1]: 31
- EC50 (transactivation) [2]: 20 µM
- Rel Max FI [3]: 0.05

Structure (SMILES): CCC(CC)(NC(=O)c1cccc(OC)c1C)C(=O)c1ccc(F)c(C)c1
- Fold induction [1]: 223
- EC50 (transactivation) [2]: 10.4 µM
- Rel Max FI [3]: 0.07

Structure (SMILES): CCc1ccc(C(=O)NC(C)(C)C(=O)c2ccccc2)cc1
- Fold induction [1]: 2

Structure (SMILES): COc1cccc(C(=O)NC2(C(=O)c3ccc(F)c(C)c3)CCCC2)c1C
- Fold induction [1]: 487
- EC50 (transactivation) [2]: 3.5 µM
- Rel Max FI [3]: 0.43

Structure (SMILES): COc1ccc(C(=O)C2(NC(=O)c3cccc(OC)c3C)CCCC2)cc1
- Fold induction [1]: 5

Structure (SMILES): CCC(CC)(NC(=O)c1cccc(OC)c1C)C(=O)c1ccc(OC)cc1
- Fold induction [1]: 4

Structure (SMILES): COc1cccc(C(=O)NC(C)(C)C(=O)c2ccccc2)c1
- Fold induction [1]: 1

Structure (SMILES): CCC(CC)(NC(=O)c1cccc(OC)c1C)C(=O)c1cc(C)cc(C)c1
- Fold induction [1]: 1000
- EC50 (transactivation) [2]: 4.5 µM
- Rel Max FI [3]: 0.6

Structure (SMILES): COc1cccc(C(=O)NC(C)(C)C(=O)c2ccccc2)c1C
- Fold induction [1]: 2

Structure (SMILES): COc1cccc(C(=O)NC2(C(=O)c3ccc(C)cc3)CCCC2)c1C
- Fold induction [1]: 21

Structure (SMILES): CCC(CC)(NC(=O)c1cccc(OC)c1C)C(=O)c1ccc(F)cc1
- Fold induction [1]: 60
- EC50 (transactivation) [2]: 13.7 µM
- Rel Max FI [3]: 0.04

Structure (SMILES): Cc1ccccc1C(=O)NC1(C(=O)c2ccccc2)CCCC1
- Fold induction [1]: 2

Structure (SMILES): COc1cccc(C(=O)NC2(C(=O)c3ccccc3)CCCC2)c1C
- Fold induction [1]: 71
- EC50 (transactivation) [2]: 2.7 µM
- Rel Max FI [3]: 0.14

Structure (SMILES): CCC(CC)(NC(=O)c1cccc(OC)c1C)C(=O)c1ccccc1C
- Fold induction [1]: 5

Structure (SMILES): CCC(CC)(NC(=O)c1cccc(OC)c1C)C(=O)c1cccc(C)c1
- Fold induction [1]: 525
- EC50 (transactivation) [2]: 6.6 µM
- Rel Max FI [3]: 0.25

Structure (SMILES): Cc1ccccc1C(=O)NC(C)(C)C(=O)c1ccccc1
- Fold induction [1]: 1

Structure (SMILES): CCC(CC)(NC(=O)c1cccc(OC)c1C)C(=O)c1ccccc1OC
- Fold induction [1]: 384
- EC50 (transactivation) [2]: 6.2 µM
- Rel Max FI [3]: 0.29

Structure (SMILES): COc1ccccc1C(=O)C(C)(NC(=O)c1cccc(OC)c1C)C(C)C (stereo unspecified)
- Fold induction [1]: 599
- EC50 (transactivation) [2]: 15 µM
- Rel Max FI [3]: 0.2

Structure (SMILES): CC(C)(NC(=O)c1ccc2c(c1)OCO2)C(=O)c1ccccc1
- Fold induction [1]: 1

Structure (SMILES): COc1cccc(C(=O)NC(C)(C(=O)c2ccccc2C)C(C)C)c1C (stereo unspecified)
- Fold induction [1]: 452
- EC50 (transactivation) [2]: 18 µM
- Rel Max FI [3]: 0.26

Structure (SMILES): COc1cccc(C(=O)C(C)(NC(=O)c2cccc(OC)c2C)C(C)C)c1 (stereo unspecified)
- Fold induction [1]: 35
- EC50 (transactivation) [2]: 25.5 µM
- Rel Max FI [3]: 0.12

Structure (SMILES): COc1cccc(C(=O)NC(C)(C(=O)c2ccccc2)C(C)C)c1C (stereo unspecified)
- Fold induction [1]: 71
- EC50 (transactivation) [2]: 33.3 µM
- Rel Max FI [3]: 0.04

Structure (SMILES): O=C(NC1(C(=O)c2ccccc2)CCCC1)c1ccccc1
- Fold induction [1]: 2

Structure (SMILES): COc1cccc(C(=O)NC2(C(=O)c3cc(C)cc(C)c3)CCCC2)c1C
- Fold induction [1]: 660
- EC50 (transactivation) [2]: 1.9 µM
- Rel Max FI [3]: 0.85

Structure (SMILES): COc1cccc(C(=O)NC2(C(=O)c3cccc(C)c3)CCCC2)c1C
- Fold induction [1]: 291
- EC50 (transactivation) [2]: 3.4 µM
- Rel Max FI [3]: 0.46

Structure (SMILES): O=C(NC1(C(=O)c2ccccc2)CCCC1)c1ccc2c(c1)OCO2
- Fold induction [1]: 1

Structure (SMILES): COc1cccc(C(=O)NC2(C(=O)c3ccc(F)cc3)CCCC2)c1C
- Fold induction [1]: 218
- EC50 (transactivation) [2]: 15 µM
- Rel Max FI [3]: 0.14

Structure (SMILES): COc1cccc(C(=O)C2(NC(=O)c3cccc(OC)c3C)CCCC2)c1
- Rel Max FI [3]: 0.12

Structure (SMILES): COc1ccccc1C(=O)C1(NC(=O)c2cccc(OC)c2C)CCCC1
- Fold induction [1]: 1200
- EC50 (transactivation) [2]: 5.2 µM
- Rel Max FI [3]: 0.7

Structure (SMILES): CCC(CC)(NC(=O)c1cccc(OC)c1C)C(=O)c1cccc(OC)c1
- Fold induction [1]: 256
- EC50 (transactivation) [2]: 33.3 µM
- Rel Max FI [3]: 0.01

Structure (SMILES): COc1cccc(C(=O)NC2(C(=O)c3ccccc3C)CCCC2)c1C
- Fold induction [1]: 30

Structure (SMILES): COc1cccc(C(=O)NC2(C(=O)c3ccccc3)CCCC2)c1
- Fold induction [1]: 2

Structure (SMILES): CCC(CC)(NC(=O)c1cccc(OC)c1C)C(=O)c1ccccc1
- Fold induction [1]: 11

Structure (SMILES): COc1cccc(C(=O)NC(C)(C(=O)c2cccc(C)c2)C(C)C)c1C (stereo unspecified)
- Fold induction [1]: 370
- EC50 (transactivation) [2]: 8.6 µM
- Rel Max FI [3]: 0.47

Structure (SMILES): CC(C)(NC(=O)c1ccccc1)C(=O)c1ccccc1
- Fold induction [1]: 1

Structure (SMILES): COc1cccc(C(=O)NC(C)(C(=O)c2ccc(F)c(C)c2)C(C)C)c1C (stereo unspecified)
- Rel Max FI [3]: 0.24

Structure (SMILES): CCC(CC)(NC(=O)c1cccc(OC)c1C)C(=O)c1ccc(C)cc1
- Fold induction [1]: 8

Structure (SMILES): COc1cccc(C(=O)NC(C)(C(=O)c2cc(C)cc(C)c2)C(C)C)c1C (stereo unspecified)
- Fold induction [1]: 751
- EC50 (transactivation) [2]: 2.1 µM
- Rel Max FI [3]: 0.75
